Measurements: ChEMBL document CHEMBL1132488, “On the bioactive conformation of NAN-190 (1) and MP3022 (2), 5-HT(1A) receptor antagonists” (J Med Chem, 1999)

What was measured:
Rattus norvegicus [1] = species on record: Rattus norvegicus; assay: Induction of behavioral syndrome(FBP: flat body posture) by the compound in reserpine pretreated rats at a dose of 8.; format: functional
In short: (§1)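 Male Wistar rats (260–300 g) were given reserpine 1 mg/kg sc in saline 18 h before testing. Test compound was then given alone ip as a 1% Tween 80 suspension (2 mL/kg). FBP and FT were each scored 0–3 and summed (maximum 15). n=6 per group; mean ± SEM; Newman–Keuls test.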

Rattus norvegicus [2] = species on record: Rattus norvegicus; assay: Induction of behavioral syndrome(FBP: flat body posture) by the compound in reserpine pretreated rats at a dose of 2.; format: functional
In short: (§2)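 Male Wistar rats (260–300 g), groups of 6, given reserpine 1 mg/kg sc 18 h before test. Compounds given ip as 1% Tween 80 suspension. FBP and FT rated 0–3 in 45-s sessions every 3 min, starting 3 min after dosing. Score summed over 5 periods (max 15 per symptom). Mean ± SEM; Newman–Keuls test.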

Rattus norvegicus [3] = species on record: Rattus norvegicus; assay: Effect on 8-OH-DAPT- induced behavioral syndrome(FT: forepaw treading) by the compound in reserpine pretreated rats at a dose of 2.; format: functional
Rattus norvegicus [4] = species on record: Rattus norvegicus; assay: Induction of behavioral syndrome(FBP: flat body posture) by the compound in reserpine pretreated rats at a dose of 4.; format: functional; in short: as §1
Rattus norvegicus [5] = species on record: Rattus norvegicus; assay: Effective dose of the required to inhibit symptoms produced by 8-OH-DPAT; format: functional
In short: (§3)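 Reserpinized male Wistar rats (reserpine 1 mg/kg sc, 18 h before), groups of 6. Compound given ip in 1% Tween 80 60 min before 8-OH-DPAT 5 mg/kg sc. FBP/FT rated 0–3 at 3, 6, 9, 12 and 15 min after agonist, summed (max 15). Mean ± SEM; Newman–Keuls test; ED50 with range.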

Rattus norvegicus [6] = assay: Induction of LLR(lower lip retraction) by the compound in rats at a dose of 8 mg/kg; format: functional
In short: (§4)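 Male Wistar rats, groups of 6, given compound alone ip as 1% Tween 80 suspension. Lower incisor visibility scored 0/0.5/1 at 15, 30 and 45 min after dosing, summed (max 3 per rat). Mean ± SEM versus vehicle, Newman–Keuls test; ED50 with range.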

Rattus norvegicus [7] = species on record: Rattus norvegicus; assay: Effect on 8-OH-DAPT- induced behavioral syndrome(FT: forepaw treading) by the compound in reserpine pretreated rats at a dose of 4.; format: functional; in short: as §3
Rattus norvegicus [8] = species on record: Rattus norvegicus; assay: Induction of behavioral syndrome(FT: forepaw treading) by the compound in reserpine pretreated rats at a dose of 4.; format: functional; in short: as §1
Rattus norvegicus [9] = species on record: Rattus norvegicus; assay: Effect on 8-OH-DAPT- induced behavioral syndrome(FBP: flat body posture) by the compound in reserpine pretreated rats at a dose of 2.; format: functional
Rattus norvegicus [10] = species on record: Rattus norvegicus; assay: Effect on 8-OH-DAPT- induced behavioral syndrome(FBP: flat body posture) by the compound in reserpine pretreated rats at a dose of 4.; format: functional; in short: as §3
Rattus norvegicus [11] = assay: Induction of LLR(lower lip retraction) by the compound in rats at a dose of 4 mg/kg; format: functional; in short: as §4
Rattus norvegicus [12] = species on record: Rattus norvegicus; assay: Induction of behavioral syndrome(FT: forepaw treading) by the compound in reserpine pretreated rats at a dose of 2.; format: functional
Rattus norvegicus [13] = assay: Induction of LLR(lower lip retraction) by the compound in rats at a dose of 16 mg/kg; format: functional; in short: as §4
Rattus norvegicus [14] = species on record: Rattus norvegicus; assay: Effect on 8-OH-DAPT- induced behavioral syndrome(FBP: flat body posture) by the compound in reserpine pretreated rats at a dose of 8.; format: functional; in short: as §3
Rattus norvegicus [15] = assay: Effect on 8-OH-DPAT-Induced LLR(lower lip retraction) in rats at a dose of 4 mg/kg; format: functional
In short: (§5)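 Male Wistar rats, groups of 6. Compound given ip in 1% Tween 80 45 min before 8-OH-DPAT 1 mg/kg sc. Lower incisor visibility scored 0/0.5/1 at 15, 30 and 45 min after agonist, summed (max 3). Mean ± SEM; Newman–Keuls test; ED50 with range.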

Rattus norvegicus [16] = species on record: Rattus norvegicus; assay: Induction of behavioral syndrome(FT: forepaw treading) by the compound in reserpine pretreated rats at a dose of 8.; format: functional; in short: as §1
Rattus norvegicus [17] = species on record: Rattus norvegicus; assay: Dose Inducing behavioral syndrome(FBP: flat body posture) by the compound in reserpine pretreated rats.; format: functional; in short: as §2
Rattus norvegicus [18] = species on record: Rattus norvegicus; assay: Dose Inducing behavioral syndrome(FT: forepaw treading) by the compound in reserpine pretreated rats.; format: functional; in short: as §2
Rattus norvegicus [19] = species on record: Rattus norvegicus; assay: Effect on 8-OH-DAPT- induced behavioral syndrome(FT: forepaw treading) by the compound in reserpine pretreated rats at a dose of 8.; format: functional; in short: as §3
Rattus norvegicus [20] = assay: Effect on 8-OH-DPAT-Induced LLR(lower lip retraction) in rats at a dose of 16 mg/kg; format: functional; in short: as §5
Rattus norvegicus [21] = assay: Effect on 8-OH-DPAT-Induced LLR(lower lip retraction) in rats at a dose of 8 mg/kg; format: functional; in short: as §5
[22] = biological target: T1, 5-hydroxytryptamine receptor 1A (Rattus norvegicus, UniProt P19327); assay: Ability to displace [3H]8-OH-DPAT from 5-hydroxytryptamine 1A receptor
T1 sequence (P19327 whole entry): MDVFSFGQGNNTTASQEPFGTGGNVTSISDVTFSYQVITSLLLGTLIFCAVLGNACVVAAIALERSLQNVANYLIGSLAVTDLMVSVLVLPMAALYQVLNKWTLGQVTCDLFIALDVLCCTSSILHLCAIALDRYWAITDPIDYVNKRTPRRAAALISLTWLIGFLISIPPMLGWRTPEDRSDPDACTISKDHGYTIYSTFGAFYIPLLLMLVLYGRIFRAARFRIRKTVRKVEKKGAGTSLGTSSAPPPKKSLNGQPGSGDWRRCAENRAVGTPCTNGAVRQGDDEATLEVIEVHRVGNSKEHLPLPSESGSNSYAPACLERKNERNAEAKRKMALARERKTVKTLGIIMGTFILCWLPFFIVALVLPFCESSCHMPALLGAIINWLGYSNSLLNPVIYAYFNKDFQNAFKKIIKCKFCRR
In short: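 Rat hippocampal membranes, [3H]8-OH-DPAT radioligand. Ki from at least three competition experiments, each with 10–14 drug concentrations run in triplicate. Ki calculated with the Cheng–Prusoff equation.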

Rattus norvegicus [23] = species on record: Rattus norvegicus; assay: Induction of behavioral syndrome(FT: forepaw treading) by the compound in reserpine pretreated rats at a dose of 8; FT mean score; format: functional; in short: as §1
Rattus norvegicus [24] = species on record: Rattus norvegicus; assay: Effect on 8-OH-DAPT- induced behavioral syndrome(FT: forepaw treading) by the compound in reserpine pretreated rats at a dose of 4; FT mean score; format: functional; in short: as §3
Rattus norvegicus [25] = species on record: Rattus norvegicus; assay: Effect on 8-OH-DAPT- induced behavioral syndrome(FBP: flat body posture) by the compound in reserpine pretreated rats at a dose of 16; FBP mean score; format: functional; in short: as §3
Rattus norvegicus [26] = assay: Effect on 8-OH-DPAT-Induced LLR(lower lip retraction) in rats at a dose of 4 mg/kg; LLR score; format: functional; in short: as §5
Rattus norvegicus [27] = assay: Induction of LLR(lower lip retraction) by the compound in rats at a dose of 16 mg/kg; LLR score; format: functional; in short: as §4
Rattus norvegicus [28] = species on record: Rattus norvegicus; assay: Effect on 8-OH-DAPT- induced behavioral syndrome(FBP: flat body posture) by the compound in reserpine pretreated rats at a dose of 4; FBP mean score; format: functional; in short: as §3
Rattus norvegicus [29] = assay: Induction of LLR(lower lip retraction) by the compound in rats at a dose of 8 mg/kg; LLR score; format: functional; in short: as §4
Rattus norvegicus [30] = assay: Induction of LLR(lower lip retraction) by the compound in rats at a dose of 4 mg/kg; LLR score; format: functional; in short: as §4
Rattus norvegicus [31] = assay: Effect on 8-OH-DPAT-Induced LLR(lower lip retraction) in rats at a dose of 8 mg/kg; LLR score; format: functional; in short: as §5
Rattus norvegicus [32] = assay: Effect on 8-OH-DPAT-Induced LLR(lower lip retraction) in rats at a dose of 16 mg/kg; LLR score; format: functional; in short: as §5
Rattus norvegicus [33] = species on record: Rattus norvegicus; assay: Induction of behavioral syndrome(FT: forepaw treading) by the compound in reserpine pretreated rats at a dose of 4; FT mean score; format: functional; in short: as §1
Rattus norvegicus [34] = species on record: Rattus norvegicus; assay: Induction of behavioral syndrome(FBP: flat body posture) by the compound in reserpine pretreated rats at a dose of 4; FBP mean score; format: functional; in short: as §1
Rattus norvegicus [35] = species on record: Rattus norvegicus; assay: Dose Inducing behavioral syndrome(FBP: flat body posture) by the compound in reserpine pretreated rats; format: functional; in short: as §2
Rattus norvegicus [36] = species on record: Rattus norvegicus; assay: Induction of behavioral syndrome(FT: forepaw treading) by the compound in reserpine pretreated rats at a dose of 16; FT mean score; format: functional; in short: as §1
Rattus norvegicus [37] = species on record: Rattus norvegicus; assay: Induction of behavioral syndrome(FBP: flat body posture) by the compound in reserpine pretreated rats at a dose of 8; FBP mean score; format: functional; in short: as §1
Rattus norvegicus [38] = species on record: Rattus norvegicus; assay: Effect on 8-OH-DAPT- induced behavioral syndrome(FBP: flat body posture) by the compound in reserpine pretreated rats at a dose of 8; FBP mean score; format: functional; in short: as §3
Rattus norvegicus [39] = species on record: Rattus norvegicus; assay: Effect on 8-OH-DAPT- induced behavioral syndrome(FT: forepaw treading) by the compound in reserpine pretreated rats at a dose of 8; FT mean score; format: functional; in short: as §3
Rattus norvegicus [40] = species on record: Rattus norvegicus; assay: Effect on 8-OH-DAPT- induced behavioral syndrome(FT: forepaw treading) by the compound in reserpine pretreated rats at a dose of 16; FT mean score; format: functional; in short: as §3
Rattus norvegicus [41] = species on record: Rattus norvegicus; assay: Induction of behavioral syndrome(FBP: flat body posture) by the compound in reserpine pretreated rats at a dose of 16; FBP mean score; format: functional; in short: as §2

For `COc1ccccc1N1CCN(C2CCC(N3C(=O)c4ccccc4C3=O)CC2)CC1` (stereo not drawn), which FBP mean score (Rattus norvegicus [1]) is on record?
The FBP mean score was 0.2.

And the FBP mean score (Rattus norvegicus [2])?
Its FBP mean score is 0.1.

What about the FT mean score (Rattus norvegicus [3]) of the same compound?
Its FT mean score is 6.2.

And the FBP mean score (Rattus norvegicus [4])?
Its FBP mean score is 0.2.

And the ED50 (Rattus norvegicus [5])?
The ED50 was 7.5 mg/kg.

What about the LLR score (Rattus norvegicus [6]) of the same compound?
Its LLR score is 1.

What about the FT mean score (Rattus norvegicus [7]) of the same compound?
The FT mean score was 4.2.

What about the FT mean score (Rattus norvegicus [8]) of the same compound?
Its FT mean score is 0.2.

What about the FBP mean score (Rattus norvegicus [9]) of the same compound?
Its FBP mean score is 9.8.

And the FBP mean score (Rattus norvegicus [10])?
Its FBP mean score is 8.8.

And the LLR score (Rattus norvegicus [11])?
The LLR score was 1.3.

What about the FT mean score (Rattus norvegicus [12]) of the same compound?
The FT mean score was 0.1.

What about the LLR score (Rattus norvegicus [13]) of the same compound?
The LLR score was 1.2.

What about the FBP mean score (Rattus norvegicus [14]) of the same compound?
Its FBP mean score is 5.6.

What about the LLR score (Rattus norvegicus [15]) of the same compound?
Its LLR score is 2.

What about the FT mean score (Rattus norvegicus [16]) of the same compound?
Its FT mean score is 0.2.

And the ED50 (Rattus norvegicus [17])?
Its ED50 is 6.3.

And the ED50 (Rattus norvegicus [18])?
Its ED50 is 2.3 mg/kg.

What about the FT mean score (Rattus norvegicus [19]) of the same compound?
The FT mean score was 1.

What about the LLR score (Rattus norvegicus [20]) of the same compound?
The LLR score was 0.6.

What about the LLR score (Rattus norvegicus [21]) of the same compound?
The LLR score was 1.5.

What about the Ki [22] of the same compound?
The Ki was 8 nM.

What does the source list for `COc1ccccc1N1CCN(CCCn2nnc3ccccc32)CC1`?
FT mean score (Rattus norvegicus [23]): 0.2; FT mean score (Rattus norvegicus [24]): 5.8; FBP mean score (Rattus norvegicus [25]): 6.1; ED50 (Rattus norvegicus [5]): 6.5 mg/kg; LLR score (Rattus norvegicus [26]): 1.1; LLR score (Rattus norvegicus [27]): 0.6; FBP mean score (Rattus norvegicus [28]): 11.5; LLR score (Rattus norvegicus [29]): 0.1; LLR score (Rattus norvegicus [30]): 0; LLR score (Rattus norvegicus [31]): 0.7; LLR score (Rattus norvegicus [32]): 0.9; FT mean score (Rattus norvegicus [33]): 0.2; FBP mean score (Rattus norvegicus [34]): 0.2; ED50 (Rattus norvegicus [35]): 10.5 mg/kg; FT mean score (Rattus norvegicus [36]): 0.1; FBP mean score (Rattus norvegicus [37]): 0.2; FBP mean score (Rattus norvegicus [38]): 8; ED50 (Rattus norvegicus [18]): 5.2 mg/kg; FT mean score (Rattus norvegicus [39]): 3.7; FT mean score (Rattus norvegicus [40]): 2.6; FBP mean score (Rattus norvegicus [41]): 0.1
